# According to paper PMC3042036 (Pharmacological research : the official journal of the …, 2010):
# What was measured:
# [1] = tested on: Tg mice that express human tau; details: cited from earlier work
# [2] = Plasma and brain compound concentrations after i.p. administration to mice; format: in vivo, mice (B6C3F1); details: for concentration at 2 h / Kp at 2 h: 5 mg/kg; for Plasma drug level / Brain drug level / B/P (Brain-to-Plasma ratio): mice; for B/P (Brain-to-Plasma ratio): total drug
# How it was run: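 Male B6C3F1 mice are dosed i.p. with test compound in DMSO. Brains are sonicated in 10 mM ammonium acetate, pH 5.7 (1:2 w/v). Plasma comes from blood collected with EDTA and spun 10 min at 4500g, 4°C. Each 50 μl aliquot is precipitated with 0.2 ml acetonitrile and spun at 15,000g. Supernatants are quantified by LC-MS/MS.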
# brain acetyl-tubulin = experiment: Brain acetyl-tubulin ELISA after administration to mice; format: in vivo, mice (B6C3F1); details: for Brain acetyl-tubulin relative to vehicle: 16 hours after dosing
# How it was run: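 Young male B6C3F1 mice (2–3 months) get a single i.p. dose of test compound in DMSO (~40 μl, scaled to body weight), n=3–6 per group. Brain hemispheres are sonicated 1:5 w/v in RIPA with protease inhibitors and trichostatin A. Sandwich ELISA uses 12G10 α-tubulin capture and HRP-acetyl-tubulin detection at 450 nm. Inputs run from 60 to 2.2 ng/μl in duplicate and are fit to the vehicle input curve.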
# [3] = molecular target: T1, Pgp (human MDR1) in MDCK-MDR cells (Homo sapiens, UniProt P08183); experiment: Inhibition of Pgp-mediated transport of digoxin in MDCK-MDR cells; details: 10 μM digoxin + 5 μM test compound
# [4] = molecular target: T1, Pgp (human MDR1) in MDCK-MDR cells; experiment: MDCK-MDR bi-directional permeability assay; details: 5 μM test compound; for Papp (A-B) / Papp (B-A): pH 7.4
# P-gp (human MDR1) = P-gp (human MDR1) (Homo sapiens, UniProt P08183); experiment: MDCK-MDR bi-directional permeability assay; details: dog, MDCK-MDR1, pH 7.4
# [5] = tested on: acetyl-tubulin in PC12 cells; experiment: Acetyl-tubulin levels in PC12 cells; format: cell-based; details: 24 hours treatment, increasing concentrations
# [6] = tested on: optic nerve (ON) acetyl-tubulin; experiment: Optic nerve acetyl-tubulin ELISA after administration to mice; format: in vivo, mice (B6C3F1); details: 1, 3 and 10 mg/kg i.p., 16 hours after dosing
# How it was run: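 Male B6C3F1 mice (2–3 months, n=3/treatment) get a single i.p. dose of test compound in DMSO, volume scaled to body weight. Optic nerves are taken 16 hours later and sonicated 1:5 w/v in RIPA with inhibitors. Acetyl-tubulin is measured by α-tubulin-capture/HRP-acetyl-tubulin ELISA at 450 nm, using duplicate serial inputs. Values are read off a vehicle-control input curve and normalized to vehicle mice.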
# [7] = male, B6C3F1, mouse, brain, intraperitoneal, 3 mg/kg
# [8] = male, B6C3F1, mouse, brain, ip, 10 mg/kg
# [9] = male, B6C3F1, mouse, brain/plasma, ip
# [10] = male, B6C3F1, mouse, plasma, ip
# Sequence of P-gp (human MDR1) (P08183 whole entry): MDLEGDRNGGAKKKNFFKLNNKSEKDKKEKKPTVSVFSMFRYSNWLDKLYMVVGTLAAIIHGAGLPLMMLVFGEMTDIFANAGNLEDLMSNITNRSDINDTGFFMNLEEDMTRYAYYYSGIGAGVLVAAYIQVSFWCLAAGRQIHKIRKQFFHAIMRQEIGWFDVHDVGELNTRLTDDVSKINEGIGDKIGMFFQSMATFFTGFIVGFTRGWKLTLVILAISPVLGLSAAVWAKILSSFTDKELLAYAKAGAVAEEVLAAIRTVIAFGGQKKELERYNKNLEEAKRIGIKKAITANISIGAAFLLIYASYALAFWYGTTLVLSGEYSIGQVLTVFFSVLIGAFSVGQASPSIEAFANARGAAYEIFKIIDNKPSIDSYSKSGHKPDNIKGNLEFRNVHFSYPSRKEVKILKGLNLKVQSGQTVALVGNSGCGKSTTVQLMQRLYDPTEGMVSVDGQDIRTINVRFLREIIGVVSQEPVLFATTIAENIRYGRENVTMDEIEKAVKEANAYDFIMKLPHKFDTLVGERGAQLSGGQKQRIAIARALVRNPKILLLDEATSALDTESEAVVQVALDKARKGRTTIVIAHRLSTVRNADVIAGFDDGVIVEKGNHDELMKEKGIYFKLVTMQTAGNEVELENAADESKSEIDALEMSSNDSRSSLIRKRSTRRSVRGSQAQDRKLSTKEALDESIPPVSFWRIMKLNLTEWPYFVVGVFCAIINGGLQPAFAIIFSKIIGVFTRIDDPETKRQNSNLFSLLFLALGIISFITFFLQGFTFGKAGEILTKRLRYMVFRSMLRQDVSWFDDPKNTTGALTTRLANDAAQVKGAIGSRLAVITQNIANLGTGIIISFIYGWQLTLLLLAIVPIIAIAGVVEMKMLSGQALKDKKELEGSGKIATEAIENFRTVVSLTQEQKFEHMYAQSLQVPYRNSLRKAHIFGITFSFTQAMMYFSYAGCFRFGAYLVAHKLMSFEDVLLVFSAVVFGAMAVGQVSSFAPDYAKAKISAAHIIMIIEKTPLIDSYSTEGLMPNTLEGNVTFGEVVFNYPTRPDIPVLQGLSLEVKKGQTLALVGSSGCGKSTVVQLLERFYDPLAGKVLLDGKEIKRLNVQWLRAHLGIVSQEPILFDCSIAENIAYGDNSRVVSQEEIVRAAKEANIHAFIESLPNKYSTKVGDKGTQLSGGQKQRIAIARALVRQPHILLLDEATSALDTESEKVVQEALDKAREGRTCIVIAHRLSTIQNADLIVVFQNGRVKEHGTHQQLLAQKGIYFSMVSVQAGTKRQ
# T1 sequence (P08183 whole entry): as above
"concentration at 2 h ([2]; male, B6C3F1, mouse, brain, ip) [ng/g]","concentration at 2 h [2, 10] [ng/mL]",Structure (SMILES),"concentration at 24 h [2, 8] [ng/g]","Kp at 2 h [2, 9]","Plasma drug level ([2]; i.p. 10 mg/kg, 24 hours)",ON acetyl-tubulin relative to vehicle (in words) [6],"Brain drug level ([2]; i.p. 5 mg/kg, 2 hours) [ng/g]","Plasma drug level ([2]; i.p. 5 mg/kg, 2 hours) [ng/mL]","B/P (Brain-to-Plasma ratio) ([2]; i.p. 5 mg/kg, 2 hours)","Brain drug level ([2]; i.p. 10 mg/kg, 24 hours) [ng/g]",Papp (A-B) [4],Papp (B-A) [4],other results
,,C/C1=C/C[C@@H](/C(C)=C/c2csc(CO)n2)OC(=O)C[C@H](O)C(C)(C)C(=O)[C@H](C)[C@@H](O)[C@@H](C)/C=C/C1 [CNDR-88],,,6.1 ng/mL,neither CNDR-86 nor CNDR-88 elicited a change at any dose,30,12,2.6,45,0.8 10^−6 cm/s,58.6 10^−6 cm/s,"B/P (Brain-to-Plasma ratio) ([2]; i.p. 10 mg/kg, 24 hours): 7.3"
,,"C/C1=C/C[C@@H](/C(C)=C/c2csc(CO)n2)OC(=O)C[C@H](O)C(C)(C)C(=O)[C@H](C)[C@@H](O)[C@@H](C)CCC1 [CNDR-89, 12,13-desoxy-epothilone F]",,,BLD,only resulted in an increase of the stabilized MT biomarker at 10 mg/kg,24,6.8,3.5,13,2.3 10^−6 cm/s,63 10^−6 cm/s,Brain acetyl-tubulin relative to vehicle (brain acetyl-tubulin; 3 mg/kg i.p.): increase of acetyl-tubulin relative to vehicle; Brain acetyl-tubulin relative to vehicle (brain acetyl-tubulin; 10 mg/kg i.p.): no effect
142,319,"C/C(=C\c1csc(C)n1)[C@@H]1C[C@@H]2O[C@]2(C)CCC[C@H](C)[C@H](O)[C@@H](C)C(=O)C(C)(C)[C@@H](O)CC(=O)N1 [CNDR-90, ixabepilone, reference compound]",107,0.4,,,,,,,,,"Kp at 24 h ([2]; male, B6C3F1, mouse, brain/plasma, ip, 10 mg/kg): 2.6; concentration at 24 h ([2]; male, B6C3F1, mouse, plasma, ip, 10 mg/kg): 41 ng/mL"
85,1290,"CC(=O)O[C@H]1C(=O)[C@@]2(C)[C@H]([C@H](OC(=O)c3ccccc3)[C@]3(O)C[C@H](OC(=O)[C@H](O)[C@@H](NC(=O)c4ccccc4)c4ccccc4)C(C)=C1C3(C)C)[C@]1(OC(C)=O)CO[C@@H]1C[C@@H]2O [Paclitaxel, reference compound]",,,,,,,0.07,,,,Effect in Tg mice that over-express human tau ([1]; drug absorption at peripheral neuromuscular junctions): increased MT density and marked improvement in motor function

Structure (SMILES),"concentration at 2 h ([2]; male, B6C3F1, mouse, brain, ip) [ng/g]","concentration at 2 h [2, 10] [ng/mL]","concentration at 24 h [2, 8] [ng/g]","Kp at 2 h [2, 9]","Plasma drug level ([2]; i.p. 10 mg/kg, 24 hours)",ON acetyl-tubulin relative to vehicle (in words) [6],"Brain drug level ([2]; i.p. 5 mg/kg, 2 hours) [ng/g]","Plasma drug level ([2]; i.p. 5 mg/kg, 2 hours) [ng/mL]","B/P (Brain-to-Plasma ratio) ([2]; i.p. 5 mg/kg, 2 hours)","Brain drug level ([2]; i.p. 10 mg/kg, 24 hours) [ng/g]",Papp (A-B) [4],Papp (B-A) [4],other results
"C/C1=C/C[C@@H](/C(C)=C/c2csc(C)n2)OC(=O)C[C@H](O)C(C)(C)C(=O)[C@H](C)[C@@H](O)[C@@H](C)CCC1 [CNDR-66, Epothilone D]",109,14,64,7.6,BLD,elevation of acetyl-tubulin at all doses,,,,,,,"Effect in Tg mice that express mutant human tau [1]: improve CNS axonal integrity, MT density and cognitive performance; Brain elimination half-life compared with plasma ([2]; full pharmacokinetic analysis, data not shown): far exceeded that observed in the plasma; concentration at 7 days [2, 7]: 8.3 ng/g; concentration at 10 days [2, 7]: 1.8 ng/g; Brain acetyl-tubulin levels (brain acetyl-tubulin; single 1 mg/kg, 7 days after dosing): significant increase of brain acetyl-tubulin; Brain acetyl-tubulin levels (brain acetyl-tubulin; single 3 mg/kg, 6 and 10 days after dosing): increased acetyl-tubulin levels; Brain acetyl-tubulin levels (brain acetyl-tubulin; single 3 mg/kg, 7 days after dosing): increase of acetyl-tubulin; Brain acetyl-tubulin levels (brain acetyl-tubulin; single 3 mg/kg, 14 days after dosing): statistically insignificant change; Brain acetyl-tubulin levels (brain acetyl-tubulin; single 6 mg/kg, 7 days after dosing, compared with 3 mg/kg): not further increased; Inhibition of Pgp transport of digoxin (in words) [3]: potent inhibitor of Pgp transport; Efflux Ratio (B-A)/(A-B) [4]: near unity; Papp A→B at 2 h, 5 µM (P-gp (human MDR1)): 30 ×10⁻⁶ cm/s; Papp B→A at 2 h, 5 µM (P-gp (human MDR1)): 46.8 ×10⁻⁶ cm/s; efflux ratio at 2 h, 5 µM (P-gp (human MDR1)): 1.6; Amount of acetyl-tubulin in PC12 cells [5]: significant concentration-dependent increase"
